Compound activity deposited in PubChem BioAssay by several laboratories.
HSP90 refold inh = HSP90 refolding inhibition in rabbit reticulocyte lysate. luciferase refolding luminescence, 3 h. inhibition, % at 5.6 µM. hit rate 0.91% among 290,000;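 active means inhibition above the screen-wide mean plus 3 SD, computed separately per campaign, cut at about 16% in these data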;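 further: 0% = DMSO wells and 100% = 60 µM geldanamycin wells; inhibitors lower the luminescence because luciferase stays unfolded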
HSF-1 act = increases HSF-1 driven luciferase reporter signal; NIH3T3-HGL HSF-1 luciferase reporter, MG132, 8 h; 100% = twice DMSO control signal; activation, % at 9 µM; hit rate 1.7% among 300,000; AID 504408;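 active means mean replicate activation of at least 50% with a set share of replicates each reaching 50%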;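 further: 0% = median of the neutral control wells and 100% = twice that signal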
Tb hexokinase = T. brucei hexokinase 1 inhibition; recombinant TbHK1, G6PDH-coupled NADH A340; hit rate 0.11% among 220,000; inhibition, % at 10 µM;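 active means inhibition of 50% or more in the single-dose primary screen; inactive means inhibition below 50%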
Hsp70 activator = transcriptional activators of Hsp70; AID 1203; activation, % at 10 µM; hit rate 0.04% among 200,000; HeLa Hsp70 promoter luciferase reporter, luminescence; scaled: vehicle 0, proteasome-inhibitor control 100%;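 active means activation above the mean across all tested compounds plus 3 SD, cutoff set per campaign, cut at about 5.5% in these data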;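 further: 100% = MG132 at 30 µM as the positive control and 0% = DMSO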
HKDC1 inhibitor = HKDC1 (human) hexokinase inhibition | recombinant HKDC1, G6PDH/diaphorase resazurin coupled fluorescence | inhibition, % at 20 µM | hit rate 0.16% among 340,000 | AID 493160;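 active means inhibition above about 35% when tested at 20 µM, limit read from the data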;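 further: plate controls were DMSO wells with enzyme for no effect and DMSO wells lacking enzyme for full effect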
Target sequence (Q2TB90 whole entry, looked up): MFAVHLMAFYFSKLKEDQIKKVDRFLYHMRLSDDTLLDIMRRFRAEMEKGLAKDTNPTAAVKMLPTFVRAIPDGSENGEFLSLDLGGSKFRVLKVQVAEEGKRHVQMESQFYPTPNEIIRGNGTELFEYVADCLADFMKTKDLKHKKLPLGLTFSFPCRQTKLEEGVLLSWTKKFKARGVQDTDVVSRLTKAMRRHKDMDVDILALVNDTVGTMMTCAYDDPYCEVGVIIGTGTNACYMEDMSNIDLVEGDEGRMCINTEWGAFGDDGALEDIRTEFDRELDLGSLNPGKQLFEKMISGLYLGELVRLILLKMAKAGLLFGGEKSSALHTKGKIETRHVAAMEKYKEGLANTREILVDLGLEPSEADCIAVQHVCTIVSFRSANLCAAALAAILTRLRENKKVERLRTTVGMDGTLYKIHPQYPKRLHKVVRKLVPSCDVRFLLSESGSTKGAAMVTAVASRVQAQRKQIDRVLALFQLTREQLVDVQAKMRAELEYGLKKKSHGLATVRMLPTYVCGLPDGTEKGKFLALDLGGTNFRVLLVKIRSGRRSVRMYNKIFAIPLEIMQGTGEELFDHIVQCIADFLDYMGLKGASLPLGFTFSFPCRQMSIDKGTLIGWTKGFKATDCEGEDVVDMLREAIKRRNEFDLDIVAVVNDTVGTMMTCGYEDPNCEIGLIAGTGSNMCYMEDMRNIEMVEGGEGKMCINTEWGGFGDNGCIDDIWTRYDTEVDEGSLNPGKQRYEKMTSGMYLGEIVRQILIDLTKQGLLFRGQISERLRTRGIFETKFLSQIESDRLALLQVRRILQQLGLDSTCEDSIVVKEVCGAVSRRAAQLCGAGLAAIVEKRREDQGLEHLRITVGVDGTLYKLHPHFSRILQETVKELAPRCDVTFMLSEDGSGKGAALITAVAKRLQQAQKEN
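Test system: recombinant HKDC1 (HK5) hexokinase enzyme, produced in-house / Doses: 20 µM test compound, 1% DMSO / Timing: 90 min, room temperature / Detection: G6PDH/diaphorase-coupled fluorescence, 1 mM NADP, 100 µM resazurin, 525/613 nm / Control set: DMSO wells with and without enzyme mix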
HSF1 inhib = HSF1 inhibition; AID 2098; activity change, negative = inhibition, % at 7.5 µM (by protocol); NIH3T3-HGL HSE-luciferase, MG132-induced, luminescence 8 h; hits give low values; hit rate 0.77% among 300,000;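 active means more than half of replicate wells show activity change below -50%, luminescence cut by over half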;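 further: luciferase reports HSF-1 transcriptional activity via heat shock element; 0% = median of DMSO wells and -100% = zero luminescence signal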
Starred values were filed as active, the others as inactive; . = not tested or not shown. This is a sample that favours compounds with a hit; in the whole collection about 3.1% have one here.

SMILES | HSP90 refold inh | HSF-1 act | Tb hexokinase | Hsp70 activator | HKDC1 inhibitor | HSF1 inhib
Cc1ccc(OCc2nnc(SC(C)C(=O)O)n2-c2ccccc2)cc1 (centres undefined) | 0.0 | -68.5 | . | . | -3.6 | -63.0*
NNc1nc(-c2ccccc2)cc(-c2ccc(Br)cc2)n1 | 2.0 | 8.7 | . | . | 0.8 | 1.3
CCN(CC)CCn1c(NC(=O)c2ccc(C(F)(F)F)cc2)nc2ccccc21 | 2.1 | . | -5.1 | 0.1 | -10.8 | .
Cc1ccc(S(=O)(=O)/N=C(/NNC(=O)c2cccc(Cl)c2)c2ccccc2)cc1 | 3.0 | 42.9 | . | . | 2.0 | 15.7
COc1ccccc1N1CCN(C(=O)CCNS(=O)(=O)c2ccc3c(c2)CCC(=O)N3)CC1 | 16.3* | -9.4 | 2.9 | -0.5 | -4.2 | 0.0
Cc1ccc(NC2=CC(=O)C(=O)c3ccccc32)c(C)c1 | . | . | . | . | 17.8 | .
COc1ccc(OC)c(NC(=O)c2nc(S(=O)(=O)Cc3ccccc3)ncc2Cl)c1 | 0.8 | -95.0 | . | . | 9.6 | -94.2*
CCOc1ccc(CN2CCC(C(=O)Nc3cccc(-c4ccn[nH]4)c3)CC2)cc1Cl | 5.7 | 15.9 | . | . | 1.0 | 9.5
Cc1cc(C)n(CCCNC(=O)c2ccco2)n1 | . | . | . | . | 3.4 | .
COc1cc2cc(NC(C)=O)cc(NCc3ccccc3)c2cc1OC | -2.7 | 66.4* | . | . | 14.5 | 27.7
CC1CCCC(NC(=O)c2cccc(S(=O)(=O)N3CCCCC3)c2)C1C (centres undefined) | -2.9 | -10.4 | . | . | -4.1 | -1.9
O=C(Cc1ccsc1)Nc1ccc(S(=O)(=O)C(F)F)cc1 | -1.9 | -71.4 | 3.3 | 0.0 | -4.1 | -63.5*
O=C1CC(c2ccco2)CC2=C1C=Nc1ccccc1N2 (centres undefined) | 1.4 | 11.3 | 11.9 | 0.1 | 3.5 | 1.1
O=C(/C=C/c1cccc(Cl)c1)NCc1cccs1 | 0.3 | 51.6* | 6.7 | 0.0 | -1.4 | 20.4
O=C(CCCn1c(=S)[nH]c2ccc(Br)cc2c1=O)NCC1CCCO1 (centres undefined) | 4.2 | 72.0* | -2.2 | -0.2 | -1.2 | 24.9
COc1ccc(NC(=O)C(=O)NCCC2CCCCN2S(=O)(=O)c2ccccc2)cc1 (centres undefined) | . | -18.0 | . | . | -1.1 | -10.9
COc1ccccc1OCc1cc(-c2ccccc2)no1 | -0.6 | 53.0* | 12.2 | 0.1 | -5.7 | 27.8
CC(=O)N1CCN(Cc2nc3ccc(Cl)cc3n2CCO)CC1 | -2.4 | 4.1 | . | . | -1.4 | -12.6
Cc1ccc(S(=O)(=O)N2CCN(CCNC(=O)C(=O)NCc3ccccc3)CC2)cc1 | -1.7 | -90.5 | . | . | -3.7 | -87.1*
O=C(CN1C(=O)c2ccccc2S1(=O)=O)Nc1ccccc1 | -3.2 | -73.6 | 0.4 | 0.0 | -7.8 | -65.2*
O=C(O)c1cccc2c1C(=O)c1ccc(-c3ccc(Cl)c(C(F)(F)F)c3)cc1S2(=O)=O | . | . | . | . | 1.8 | .
Oc1ccc(N=Nc2ccccc2C(F)(F)F)c2cccnc12 | -1.3 | -71.8 | . | . | -1.2 | -65.8*
O=C1c2ccccc2C(=O)c2c1cccc2-n1nnc2ccccc21 | -1.8 | . | -7.6 | . | 2.6 | -2.3
N/C(=N/OC(=O)c1ccccc1Cl)c1nonc1N | -3.0 | 3.0 | 3.7 | -0.2 | -1.2 | -11.2
O=C(CCOc1ccccc1)Nc1ccnn1C1CCN(CCc2ccccc2)CC1 | 5.3 | -8.7 | . | . | -5.7 | 4.7
SMILES | HSP90 refold inh | HSF-1 act | Tb hexokinase | Hsp70 activator | HKDC1 inhibitor | HSF1 inhib
CCOC(=O)c1cc(NC(=O)COc2ccc([N+](=O)[O-])cc2)cc(C(=O)OCC)c1 | 1.9 | 53.3* | -7.3 | -0.3 | -5.0 | 17.9
O=C1/C(=C/c2ccccc2)CCc2ccc(Cl)nc21 | . | . | . | . | 21.2 | .
CS(=O)(=O)c1ccccc1C(=O)Nc1cccc(-c2nc3ccccc3o2)c1 | -1.0 | -2.0 | . | . | -3.2 | 1.6
COc1cc([N+](=O)[O-])cc(/C=N/NC(=O)c2ccc(NC(=O)c3ccc(C)cc3)cc2)c1O | 0.4 | -65.3 | -16.2 | -0.2 | 0.0 | -58.3*
CCN1CCN(CC(=O)n2c3c(c4ccccc42)CC(C)CC3)CC1 (centres undefined) | 2.8 | 5.5 | 7.4 | -0.2 | -7.0 | 1.4
COc1ccc(CCN2CC(C(=O)OCc3ccccc3Cl)CC2=O)cc1OC (centres undefined) | . | . | . | . | -5.1 | .
COc1ccc(OCC(O)CN2CCNCC2)cc1 (centres undefined) | 1.0 | 14.7 | . | . | 5.6 | -3.2
Cc1c(C(=O)OCC(C)C)[nH]c2c1C(=O)CC(c1ccco1)C2 (centres undefined) | 2.9 | -16.5 | 1.3 | 0.9 | 3.3 | -17.8
O=C1Cc2ccccc2C(=O)N1Cc1cccc(Cl)c1 | 16.2* | 4.0 | . | . | -2.1 | -4.6
Cc1c(NC(=O)[C@@H](NC(=O)c2ccc(Cl)c([N+](=O)[O-])c2)C(C)C)c(=O)n(-c2ccccc2)n1C | . | . | . | . | -2.1 | .
C=C(C)c1ccccc1 | . | . | . | . | -2.5 | .
CC(=O)Nc1ccc(C(=O)OCC(=O)c2ccc(C)c([N+](=O)[O-])c2)cc1 | -2.1 | 58.3* | -6.3 | -0.3 | -0.9 | 19.6
Cc1nn(-c2ccccc2)c(Cl)c1/C=N/Nc1nc2ccccc2n1C | -4.4 | 63.1* | -14.0 | 0.1 | -8.0 | 29.0
COCCn1c(C)cc(C(=O)COC(=O)c2ccc(N3CCCC3=O)cc2)c1C | -2.4 | -0.6 | -10.8 | -0.2 | -2.1 | 0.4
Cc1nnc(-c2cnn(-c3ccccc3)c2N)n1Cc1cccc(C(F)(F)F)c1 | -5.9 | -68.5 | 4.5 | 0.2 | -4.1 | -60.2*
COC(=O)c1ccc(NC(=O)c2ccc(NS(=O)(=O)c3cccc4cccnc34)cc2)cc1 | 16.8* | 0.9 | . | . | 5.2 | 2.0
CCc1nn(CC(=O)NCCC2=CCCCC2)c(=O)c2cc3cc(F)ccc3n12 | -1.9 | 11.9 | . | . | 3.2 | 0.8
CC(C)CN(C(=O)C1=NN(c2ccccc2)C(=O)CC1)c1c(N)n(Cc2ccccc2)c(=O)[nH]c1=O | . | . | . | . | -3.4 | .
Cn1ccnc1SCC(=O)N(C1CCCCC1)C1CCCCC1 | 0.0 | -75.0 | 1.9 | -0.1 | 4.2 | -68.3*
COc1cc(C(=O)Nc2ccc(Nc3ccccc3)cc2)cc(OC)c1OC | 0.1 | 57.9* | . | . | 8.6 | 25.2
C/C(N)=C(/C#N)C(=O)CSc1nnc(Nc2ccccc2C)s1 | -0.4 | 70.9* | -6.1 | -0.2 | 0.0 | 38.4
CCNc1ccccc(C(=O)/C=C/c2ccc3c(c2)OCO3)c1=O | 0.0 | 71.7* | -45.8 | 0.0 | 13.0 | 34.7
CCC(=O)Nc1ccc(C(=O)Cn2ncc(Cl)c(Cl)c2=O)cc1 | -1.2 | 56.8* | 1.9 | . | 3.5 | 41.7
